Assay outcomes (PubChem)
CYP2C9 activ = human CYP2C9 activators, primary screen, biochemical, luminescence; recombinant CYP2C9, luciferin-H conversion; hits give high values; factor 1 = untreated enzyme, 0 = blocked; activation factor at 5 µM; actives 1.4% (n = 96,000); AID 1024, 2008;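 active = activation factor of 2 or more for CYP2C9 at a 5 µM dose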;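 also: 0 = sulfaphenazole-blocked wells and 1 = vehicle-only wells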
CYP2C19 inh = blockers of cytochrome P450 2C19 activity – biochemical, luminescence, ADME assay, primary screen; inhibition, % at 5 µM; CYP2C19 Supersomes, luciferin-H EGE luminescence, 30 min; actives 21% (n = 96,000);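 active = CYP2C19 inhibition above a set limit at 5 µM in the primary screen, cut at about 50% in these data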;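 also: plate controls were negative control wells for no effect and 2.5 mM tranylcypromine positive control for full effect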
Target sequence (P33261 whole entry, looked up): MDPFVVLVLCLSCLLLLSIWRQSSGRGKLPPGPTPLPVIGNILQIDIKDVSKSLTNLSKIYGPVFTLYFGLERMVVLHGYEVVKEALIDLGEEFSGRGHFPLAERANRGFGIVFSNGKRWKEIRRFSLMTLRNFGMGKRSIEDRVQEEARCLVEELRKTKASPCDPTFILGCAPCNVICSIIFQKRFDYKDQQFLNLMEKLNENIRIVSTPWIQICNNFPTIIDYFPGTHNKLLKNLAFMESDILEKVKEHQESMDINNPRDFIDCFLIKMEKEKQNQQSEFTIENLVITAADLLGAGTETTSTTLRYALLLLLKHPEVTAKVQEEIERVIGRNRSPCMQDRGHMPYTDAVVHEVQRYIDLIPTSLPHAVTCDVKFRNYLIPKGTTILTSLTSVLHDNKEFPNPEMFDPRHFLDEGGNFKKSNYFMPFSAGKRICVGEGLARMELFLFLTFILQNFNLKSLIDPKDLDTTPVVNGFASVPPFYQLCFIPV
CYP2C9 inh = blockers of cytochrome P450 2C9 activity – biochemical, luminescence, ADME assay, primary screen; P11712; CYP2C9 Supersomes, luciferin-H conversion; inhibition, % at 5 µM; actives 20% (n = 96,000); AID 777, 2007;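 active = blocking of liver enzyme CYP2C9 beyond about 50% at 5 µM, limit read from the data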
Cav32 inh = Cav3.2 calcium influx blockers – cell-based, Fluo-4 calcium fluorescence, FDSS, MLSMR library, primary screen. Cav3.2-expressing cells; hits give low values. actives 4% (n = 100,000). B-score at 10 µM. Voltage-dependent T-type calcium channel subunit alpha-1H (Homo sapiens), O95180. AID 449739, 2010;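 active = single-dose well whose peak fluorescence ratio is a statistical outlier from its plate by either plate-standardised score or position-corrected B-score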
CYP2C19 act = human CYP2C19 activators, primary screen, biochemical, luminescence. recombinant CYP2C19, luciferin-H EGE luminescence; hits give high values; 0 = fully inhibited enzyme, 1 = untreated enzyme. Cytochrome P450 2C19 (Homo sapiens), P33261. 96,000 tested, under 10 active. activation factor at 5 µM;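 active = activation factor of at least 2 at 5 µM in the primary screen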;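 also: 0 = wells with 2.5 mM tranylcypromine and 1 = vehicle-only wells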
HIV Rev-RRE inh = HIV-1 Rev-RRE binding inhibitors, primary screen, biochemical, FRET, protein-RNA interaction; P05866; Rev peptide-RRE RNA binding; inhibition, % at 8 µM; actives 0.79% (n = 97,000); AID 704, 2007;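 active = inhibition above the screen-wide mean plus 3 SD, cut at about 35% in these data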;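 also: 0% = median DMSO wells and 100% = median Neomycin B control wells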
Target sequence (P05866 whole entry, looked up): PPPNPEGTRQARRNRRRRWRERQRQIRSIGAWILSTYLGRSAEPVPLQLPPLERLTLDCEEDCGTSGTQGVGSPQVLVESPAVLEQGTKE
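assay system = Cy5-tagged RRE RNA duplex with fluorescein-tagged Rev peptide | incubation = 5 + 15 min at 25 °C | also added = labelled Rev peptide | measure = % inhibition of FRET ratio versus controls | benchmarks = DMSO wells as 0% and neomycin B wells as 100% inhibition | measured by = FRET fluorescence readout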
Numbers without * were called inactive; . = not tested or not shown. Rows were chosen to be rich in hits. Some 27% of all compounds tested hit in one or more screens of this group.

SMILES	CYP2C9 activ	CYP2C19 inh	CYP2C9 inh	Cav32 inh	CYP2C19 act	HIV Rev-RRE inh
CC1CCc2cc(F)ccc2N1C(=O)C1(C)CC1(Cl)Cl (configuration not stated)	0.6	56.4*	35.8	-2.05	0.4	4.9
Cc1ccc2cccc(OC(=O)c3ccc4c(c3)OCCO4)c2n1	1.1	6.4	-9.2	-0.00389	0.9	5.2
CC(C)(Oc1ccc(Cl)cc1)C(=O)NCc1ccncc1	0	99.4*	98.3*	0.491	0	6.2
CCCCNC(=O)C(CC)Sc1nc2sc(C(=O)OC)c(C)c2c(=O)n1N (configuration not stated)	.	.	.	0.0641	.	-3.6
CCOc1ccc2c(C)c(C)c(=O)oc2c1OCC	2.5*	50.8*	-152.3	-0.135	0.5	-3.6
COc1ccccc1CCNC(=O)c1cnn2c(C(F)F)cc(C)nc12	1.6	77.2*	-60.4	0.858	0.2	.
COc1ccc(S(=O)(=O)N(C)CC(=O)N2CCC(C(N)=O)CC2)cc1Cl	2*	-5.4	-99.8	0.518	1.1	.
CCOC(=O)C1=C(C)NC(SC(C)=O)=NC1c1ccc(OC(C)=O)c(OC)c1 (configuration not stated)	0.4	89.5*	61.6*	-0.0226	0.1	10.5
Cc1ccc(NC(=O)N(Cc2ccc3c(c2)OCO3)Cc2cc3cc4c(cc3[nH]c2=O)OCCO4)cc1	1	-3.5	-3.0	-0.835	1	3.7
O=S(=O)(NCC1CCCO1)c1ccc(Cl)c(C(F)(F)F)c1 (configuration not stated)	3.9*	66.4*	-289.7	-0.597	0.3	3.6
OC[C@@H](O)[C@@H](O[C@H]1O[C@H](CO)[C@@H](O)[C@H](O)[C@H]1O)[C@H](O)[C@@H](O)CO	.	.	.	0.32	.	.
Cc1ccc(C(=O)Nc2nc(=O)n(C)s2)cc1	0.9	4.3	12.5	-0.143	1	4.7
Cc1cc(C)c2c(-n3cccc3)nn(CC#N)c2n1	0.9	20.0	6.3	-0.548	0.8	3.3
CC1=C(C(=O)Nc2ccccc2C)C(c2cccnc2)n2nc(CCCO)nc2N1 (configuration not stated)	0.5	-15.3	52.9*	0.204	1.2	1.9
O=[N+]([O-])c1ccc(C(=S)N2CCN(Cc3ccccc3)CC2)cc1	1.1	7.1	-9.0	-0.193	0.9	5.8
Cc1ccc(-c2cc(-c3ccc(F)cc3)nc(N)c2C#N)o1	0.5	39.1	52.2*	-0.521	0.6	16.8
O=C(OCc1ccccc1)C1=[N+]([O-])OC(C(=O)OCc2ccccc2)C1c1c[nH]c2ccccc12 (configuration not stated)	0	83.7*	95.9*	-1.72	0.2	7.6
CCOC(=O)C1CCCN(C(=O)C2CC(=O)N(c3ccc(C)cc3)C2)C1 (configuration not stated)	1.1	12.6	-9.8	0.502	0.9	-4.0
CCOc1ccc(/C(O)=C2\C(=O)C(=O)N(CCN(C)C)C2c2cc(OC)ccc2OC)cc1Cl (configuration not stated)	.	.	.	.	.	5.8
O=C(NCCCN1CCOCC1)c1cc2ccccc2o1	0.9	24.9	7.2	0.2	0.8	1.2
CN(CC(=O)N1CCCCC1)S(=O)(=O)c1cccc2cccnc12	2.1*	3.4	-105.1	0.95	1	.
C=CCn1c(N)cc(=O)nc1SCC(=O)Nc1ccc2ccccc2c1	.	.	.	-1.96	.	2.5
COc1ccc(Cl)cc1N1C(=O)C2CCCN2C1c1ccccc1F (configuration not stated)	1.2	38.6	-21.0	-1.19	0.6	2.4
Cc1ccc(S(=O)(=O)N2CCCC2C(=O)NC2=NCCS2)cc1 (configuration not stated)	1.2	25.2	-18.5	0.0225	0.7	7.6
COc1ccc(-c2cccc(C3CC=CC4C3C(=O)N(Cc3ccccc3)C4c3ccc(OC)c(Cl)c3)c2)cc1 (configuration not stated)	.	.	.	0.865	.	.
SMILES	CYP2C9 activ	CYP2C19 inh	CYP2C9 inh	Cav32 inh	CYP2C19 act	HIV Rev-RRE inh
O=C(c1ccccc1)n1nc(-c2ccccc2)nc1NCc1ccco1	0.5	32.8	46.7	.	0.7	8.8
CCn1c2ccccc2c2cc(NC(=O)CSc3nnc(-c4ccc(OC)c(OC)c4)n3N)ccc21	0.9	40.4	6.5	-0.324	0.6	11.1
Cc1cc(NC(=O)CCC(=O)N(CC(=O)NC2CCCC2)Cc2ccccc2Cl)no1	0.4	41.1	57.5*	0.494	0.6	3.5
O=C(CN1CCN(S(=O)(=O)c2cc(Cl)ccc2Cl)CC1)Nc1ccc2c(c1)OCCO2	2.2*	53.9*	-123.4	.	0.5	.
C=CCn1c(SCc2ccccc2C#N)nnc1-c1cc(Br)ccc1O	0.2	99.2*	78.3*	-2.89	0	8.1
CCn1cc(Br)c(C(=O)Nc2ccc(F)c(Cl)c2)n1	0.3	92.5*	75.0*	-2.47	0.1	.
CCOC(=O)CNC(=O)CSc1nc2nc(C)c(Br)cc2[nH]1	0.4	60.0*	60.8*	1.21	0.4	1.1
Cc1ccccc1-n1c(C)cc(/C=N/Nc2ccc([N+](=O)[O-])cn2)c1C	1.2	-13.0	-16.0	-0.298	1.1	32.8
CS(=O)(=O)N(Cc1nnc(-c2cccs2)o1)c1ccc(Cl)cc1F	0.1	98.8*	87.6*	-0.305	0	-4.5
O=C(CSCc1c(Cl)cccc1Cl)Nc1ccccc1C(=O)N1CCOCC1	0.1	47.6	92.0*	0.108	0.5	2.7
COC(=O)CCC(NC(=O)c1cc(-c2ccc3c(c2)OCCO3)oc1C)C(=O)OC (configuration not stated)	0.6	51.8*	40.4	-0.251	0.5	5.2
N#C/C(=C\c1ccc[nH]1)S(=O)(=O)c1ccccc1	5.5*	46.7	-445.8	-2.52	0.5	2.4
O=C(NC1CC2CCCC(C1)N2S(=O)(=O)c1ccccc1)C1CCCCC1 (configuration not stated)	0.4	26.7	60.4*	1.25	0.7	10.6
CC(C)(C)C(=O)NC1CCN(S(=O)(=O)c2ccc(C(F)(F)F)cc2)CC1	1	76.0*	-2.7	0.135	0.2	2.8
CCSc1ncc(/C=N/Nc2ccc(Cl)cc2)n1C	0.8	29.4	23.4	0.0121	0.7	-0.4
COc1cc(N=c2ssnc2Cl)cc(OC)c1OC	0.1	-4.1	88.7*	.	1	1.3
Fc1ccc(CSc2nc3ccccc3[nH]2)c2ccccc12	0	99.2*	97.5*	.	0	5.1
O=C(O)COc1c(F)c(F)c(C(F)(F)F)c(F)c1F	0.9	-2.4	13.8	-0.684	1	.
CC1(C)N=C(N)N=C(N)N1c1ccc(C(=O)O)cc1	0.9	8.7	7.0	.	0.9	7.3
